Experimental findings from ChEMBL document CHEMBL1142917, “Synthesis and structure-antibacterial activity relationship investigation of isomeric 2,3,5-substituted perhydropyrrolo[3,4-d]isoxazole-4,6-diones” (2007) are described below.

For one experiment, the system named is Enterococcus faecalis. Description: Antibacterial activity against Enterococcus faecalis ATCC 29212 by broth microdilution method. It counts as functional. The method in brief:
(§1)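 NCCLS broth microdilution in Mueller–Hinton broth, DMSO stocks. Twofold series of 1600 to 0.39 μg/ml, or 1000 to 0.975 μg/ml for some compounds. Inoculum set to 0.5 McFarland (1×10^8 CFU/ml), diluted 1/10, giving 5×10^5 CFU/ml per well. Plates incubated 16-20 h at 35 °C. MIC taken as the lowest concentration preventing visible growth. Ampicillin reference.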
A general note: In broth dilution the organism is exposed to a series of concentrations in liquid medium.

The next experiment has as its system Staphylococcus aureus. The experiment can be described thus: Antibacterial activity against Staphylococcus aureus ATCC 25923 by broth microdilution method. It counts as functional. The method in brief: as §1

Values after ≈ are worked out from the molar mass of the structure shown.

The term MIC denotes the least concentration at which growth counts as inhibited. A low value points to a more susceptible organism.

Regarding `CN1C(=O)[C@@H]2[C@@H](ON(C)[C@H]2c2ccc(Br)cc2)C1=O` (relative stereo), the values for the MIC in the experiment with Enterococcus faecalis and against Staphylococcus aureus were 620 µM (≈ 202 µg/mL) and 310 µM (≈ 101 µg/mL), respectively.
For `COc1ccc([C@H]2[C@@H]3C(=O)N(c4ccccc4)C(=O)[C@@H]3ON2C)cc1` (relative stereo), in that order: 1180 µM (≈ 399 µg/mL) and 1180 µM (≈ 399 µg/mL).
Turning to `CN1O[C@H]2C(=O)N(c3ccccc3)C(=O)[C@H]2[C@@H]1c1ccc(Br)cc1` (relative stereo), the MIC in the experiment with Enterococcus faecalis worked out at 520 µM (≈ 201 µg/mL); against Staphylococcus aureus, 130 µM (≈ 50.3 µg/mL).
On the same counts, the results for `COc1ccc([C@@H]2[C@@H]3C(=O)N(c4ccccc4)C(=O)[C@@H]3ON2C)cc1` (relative stereo) are 1180 µM (≈ 399 µg/mL) and 590 µM (≈ 200 µg/mL).
For `CN1O[C@H]2C(=O)N(c3ccccc3)C(=O)[C@H]2[C@@H]1c1cccc(Br)c1` (relative stereo), in that order: 520 µM (≈ 201 µg/mL) and 130 µM (≈ 50.3 µg/mL).
For `CN1C(=O)[C@H]2[C@@H](c3ccc(Br)cc3)N(C)O[C@H]2C1=O` (relative stereo), in that order: 1230 µM (≈ 400 µg/mL) and 2460 µM (≈ 800 µg/mL).
In the case of `CN1C(=O)[C@@H]2[C@@H](ON(C)[C@H]2c2ccc(N(C)C)cc2)C1=O` (relative stereo), the minimum inhibitory concentration (MIC) is 5530 µM (≈ 1600 µg/mL) against Enterococcus faecalis and 1380 µM (≈ 399 µg/mL) against Staphylococcus aureus.
On the same counts, the results for `CC1(C)S[C@@H]2[C@H](NC(=O)[C@H](N)c3ccccc3)C(=O)N2[C@H]1C(=O)O` [AMPICILLIN] are 2 µM (≈ 0.699 µg/mL) and 2 µM (≈ 0.699 µg/mL).
On the same counts, the results for `CN1O[C@H]2C(=O)N(c3ccccc3)C(=O)[C@H]2[C@H]1c1cccc(Br)c1` (relative stereo) are 650 µM (≈ 252 µg/mL) and 320 µM (≈ 124 µg/mL).
For `CCN(CC)c1ccc([C@H]2[C@@H]3C(=O)N(C)C(=O)[C@@H]3ON2C)cc1` (relative stereo), in that order: 630 µM (≈ 200 µg/mL) and 630 µM (≈ 200 µg/mL).
Take `CN1C(=O)[C@H]2[C@@H](c3ccccc3)N(C)O[C@H]2C1=O` (relative stereo): the results for the MIC in the experiment with Enterococcus faecalis and against Staphylococcus aureus were 1620 µM (≈ 399 µg/mL) and 810 µM (≈ 199 µg/mL), respectively.
Take `CCN(CC)c1ccc([C@@H]2[C@@H]3C(=O)N(C)C(=O)[C@@H]3ON2C)cc1` (relative stereo): the MIC in the experiment on Enterococcus faecalis and in the experiment on Staphylococcus aureus was 80 µM (≈ 25.4 µg/mL) throughout.
Turning to `Cc1ccc([C@@H]2[C@@H]3C(=O)N(C)C(=O)[C@@H]3ON2C)cc1` (relative stereo), the MIC against Enterococcus faecalis is above 6150 µM; in the experiment with Staphylococcus aureus, 6150 µM (≈ 1600 µg/mL).
As to `CN1C(=O)[C@H]2[C@@H](c3ccc(N(C)C)cc3)N(c3ccccc3)O[C@H]2C1=O` (relative stereo), the MIC in the experiment on Enterococcus faecalis and against Staphylococcus aureus was 280 µM (≈ 98.4 µg/mL) in each case.
Consider `CCN(CC)c1ccc([C@H]2[C@@H]3C(=O)N(c4ccccc4)C(=O)[C@@H]3ON2C)cc1`, for which the MIC in the experiment with Enterococcus faecalis and in the experiment with Staphylococcus aureus was 4220 µM (≈ 1600 µg/mL) in each case.
Consider `CN1C(=O)[C@@H]2[C@@H](ON(C)[C@H]2c2cccc(Br)c2)C1=O` (relative stereo), for which the MIC against Enterococcus faecalis is 1230 µM (≈ 400 µg/mL); against Staphylococcus aureus, 620 µM (≈ 202 µg/mL).
On the same counts, the results for `COc1ccc([C@H]2[C@@H]3C(=O)N(C)C(=O)[C@@H]3ON2C)cc1` (relative stereo) are above 5790 µM and 1450 µM (≈ 401 µg/mL).
For `CN1O[C@H]2C(=O)N(c3ccccc3)C(=O)[C@H]2[C@H]1c1ccc(Br)cc1` (relative stereo), in that order: 520 µM (≈ 201 µg/mL) and 120 µM (≈ 46.5 µg/mL).
On the same counts, the results for `COc1cc([C@H]2[C@@H]3C(=O)N(C)C(=O)[C@@H]3ON2C)ccc1OCc1ccccc1` (relative stereo) are 650 µM (≈ 249 µg/mL) and 330 µM (≈ 126 µg/mL).
On to `CN1O[C@H]2C(=O)N(c3ccccc3)C(=O)[C@H]2[C@@H]1c1ccccc1` (relative stereo), for which the MIC was determined as 1620 µM (≈ 500 µg/mL) with Enterococcus faecalis and 410 µM (≈ 126 µg/mL) against Staphylococcus aureus.
For `CN1C(=O)[C@@H]2[C@@H](ON(C)[C@H]2c2ccccc2)C1=O` (relative stereo), the MIC against Enterococcus faecalis came to 1020 µM (≈ 251 µg/mL); in the experiment with Staphylococcus aureus, 510 µM (≈ 126 µg/mL).
On the same counts, the results for `CCN(CC)c1ccc([C@@H]2[C@@H]3C(=O)N(c4ccccc4)C(=O)[C@@H]3ON2C)cc1` (relative stereo) are 660 µM (≈ 250 µg/mL) and 330 µM (≈ 125 µg/mL).
For `Cc1ccc([C@@H]2[C@@H]3C(=O)N(c4ccccc4)C(=O)[C@@H]3ON2C)cc1` (relative stereo), in that order: 3100 µM (≈ 999 µg/mL) and 3100 µM (≈ 999 µg/mL).
On the same counts, the results for `CN1O[C@H]2C(=O)N(c3ccccc3)C(=O)[C@H]2[C@H]1c1ccccc1` (relative stereo) are 5190 µM (≈ 1600 µg/mL) and above 5190 µM.
`COc1ccc([C@@H]2[C@@H]3C(=O)N(C)C(=O)[C@@H]3ON2C)cc1` (relative stereo): the MIC was above 5790 µM against Enterococcus faecalis and 5790 µM (≈ 1600 µg/mL) with Staphylococcus aureus.
Turning to `COc1cc([C@@H]2[C@@H]3C(=O)N(C)C(=O)[C@@H]3ON2C)ccc1OCc1ccccc1` (relative stereo), the MIC against Enterococcus faecalis and against Staphylococcus aureus was 130 µM (≈ 49.7 µg/mL) each time.
As for `Cc1ccc([C@H]2[C@@H]3C(=O)N(C)C(=O)[C@@H]3ON2C)cc1` (relative stereo), the minimum inhibitory concentration (MIC) against Enterococcus faecalis is 6150 µM (≈ 1600 µg/mL); against Staphylococcus aureus, 3070 µM (≈ 799 µg/mL).
As for `CN1C(=O)[C@@H]2[C@@H](ON(c3ccccc3)[C@H]2c2ccc(N(C)C)cc2)C1=O` (relative stereo), the results for the minimal inhibitory concentration (MIC) against Enterococcus faecalis and against Staphylococcus aureus were 1140 µM (≈ 401 µg/mL) and 280 µM (≈ 98.4 µg/mL), respectively.
`CN1O[C@H]2C(=O)N(c3ccccc3)C(=O)[C@H]2[C@H]1c1ccc(Cl)cc1`: the MIC is 730 µM (≈ 250 µg/mL) in the experiment with Enterococcus faecalis and 360 µM (≈ 123 µg/mL) with Staphylococcus aureus.
For `CN1C(=O)[C@@H]2[C@@H](ON(C)[C@H]2c2ccc(Cl)cc2)C1=O`, in that order: 1430 µM (≈ 401 µg/mL) and 1430 µM (≈ 401 µg/mL).
For `CN1C(=O)[C@H]2[C@@H](c3ccc(N(C)C)cc3)N(C)O[C@H]2C1=O` (relative stereo), in that order: 1380 µM (≈ 399 µg/mL) and 1380 µM (≈ 399 µg/mL).
Regarding `CN1C(=O)[C@H]2[C@@H](c3cccc(Cl)c3)N(C)O[C@H]2C1=O` (relative stereo), the MIC against Enterococcus faecalis stood at 2850 µM (≈ 800 µg/mL); against Staphylococcus aureus, 1430 µM (≈ 401 µg/mL).
On to `CN1O[C@H]2C(=O)N(c3ccccc3)C(=O)[C@H]2[C@H]1c1ccc([N+](=O)[O-])cc1`, for which the minimum inhibitory concentration (MIC) came to 710 µM (≈ 251 µg/mL) in the experiment with Enterococcus faecalis and 570 µM (≈ 201 µg/mL) against Staphylococcus aureus.
For `Cc1ccc([C@H]2[C@@H]3C(=O)N(c4ccccc4)C(=O)[C@@H]3ON2C)cc1` (relative stereo), in that order: 1240 µM (≈ 400 µg/mL) and 620 µM (≈ 200 µg/mL).
For `COc1cc([C@H]2[C@@H]3C(=O)N(c4ccccc4)C(=O)[C@@H]3ON2C)ccc1OCc1ccccc1`, in that order: 1130 µM (≈ 502 µg/mL) and 280 µM (≈ 124 µg/mL).
For `CN1C(=O)[C@@H]2[C@@H](ON(C)[C@H]2c2cccc(Cl)c2)C1=O` (relative stereo), in that order: 1430 µM (≈ 401 µg/mL) and 710 µM (≈ 199 µg/mL).
For the molecule `CN1C(=O)[C@H]2[C@@H](c3ccc([N+](=O)[O-])cc3)N(C)O[C@H]2C1=O`, the MIC was determined as 690 µM (≈ 201 µg/mL) against Enterococcus faecalis and 1370 µM (≈ 399 µg/mL) with Staphylococcus aureus.
As to `COc1cc([C@@H]2[C@@H]3C(=O)N(c4ccccc4)C(=O)[C@@H]3ON2C)ccc1OCc1ccccc1`, the minimal inhibitory concentration (MIC) with Enterococcus faecalis is above 3600 µM; in the experiment with Staphylococcus aureus, 3600 µM (≈ 1600 µg/mL).
For `CN(C)c1ccc([C@@H]2[C@@H]3C(=O)N(c4ccccc4)C(=O)[C@@H]3ON2C)cc1`, in that order: above 4550 µM and 4550 µM (≈ 1600 µg/mL).
On the same counts, the results for `CN1C(=O)[C@@H]2[C@@H](ON(C)[C@H]2c2ccc([N+](=O)[O-])cc2)C1=O` are 5490 µM (≈ 1600 µg/mL) and 2750 µM (≈ 801 µg/mL).
On the same counts, the results for `CN1O[C@H]2C(=O)N(c3ccccc3)C(=O)[C@H]2[C@@H]1c1ccc(Cl)cc1` are 1170 µM (≈ 401 µg/mL) and 1170 µM (≈ 401 µg/mL).
`CN1C(=O)[C@H]2[C@@H](c3cccc(Br)c3)N(C)O[C@H]2C1=O` (relative stereo): the figures for the MIC against Enterococcus faecalis and in the experiment on Staphylococcus aureus were 620 µM (≈ 202 µg/mL) and 1230 µM (≈ 400 µg/mL), respectively.
On the same counts, the results for `CN(C)c1ccc([C@H]2[C@@H]3C(=O)N(c4ccccc4)C(=O)[C@@H]3ON2C)cc1` are 710 µM (≈ 249 µg/mL) and 360 µM (≈ 127 µg/mL).
On the same counts, the results for `CN1C(=O)[C@H]2[C@@H](c3ccc(Cl)cc3)N(C)O[C@H]2C1=O` are 1430 µM (≈ 401 µg/mL) and 1430 µM (≈ 401 µg/mL).
For `CN1O[C@H]2C(=O)N(c3ccccc3)C(=O)[C@H]2[C@@H]1c1ccc([N+](=O)[O-])cc1`, in that order: 280 µM (≈ 98.9 µg/mL) and 570 µM (≈ 201 µg/mL).
